Experimental data from PubChem BioAssay AID504383 (The Scripps Research Institute Molecular Screening Center, 2011).
The campaign covered roughly 2,500 compounds. About 1,200 (48%) were called active.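 Rule for the calls: active = mean activation above the low control average plus 3 SD, as set in the primary screen (cut at about 12% in these data); inactive = the rest.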 So high a share suggests a set chosen from earlier hits. This is one part of the list.

Molecular target: Troponin I, cardiac muscle (Homo sapiens) + Troponin T, cardiac muscle (Homo sapiens) + Troponin C, slow skeletal and cardiac muscles (Homo sapiens) (UniProt P19429+P45379+P63316)
Assay: cardiac RTF calcium sensitivity activators, confirmation, biochemical, IANBD-TnC fluorescence, triplicate (AID 504383);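 note: 0% = DMSO at 0.472 mM calcium and 100% = DMSO at 2.9 mM calcium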
Conditions: IANBD-labeled cardiac RTF, Ca2+ sensitivity fluorescence; at 7.2 µM; stronger effect = higher value; scaled from EC20 to saturating calcium; tested at EC20 calcium, 0.472 mM
How it was run: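 System: Labelled thin filament complex | Technique: Filament fluorescence intensity | Benchmarks: Low control EC20 calcium, high control EC100 calcium | Timing: 15 min at 25 °C | Compound dosing: One dose, 7.2 µM nominal | Probe or stimulus: Ca2+ 0.472 mM, EC20 level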

Row | SMILES | activation
1 | C[C@H](CO)N1C[C@H](C)[C@@H](CN(C)C(=O)Nc2ccc(F)cc2)Oc2ccc(NS(C)(=O)=O)cc2C1=O | 9.89% (inactive)
2 | O=C1N(c2cccc(Cl)c2)C(c2ccccc2)N2CCCN12 (configuration not stated) | 6.5% (inactive)
3 | O=C(Cc1ccc(Cl)cc1)NNS(=O)(=O)c1ccc([N+](=O)[O-])cc1 | 275% (active)
4 | CN1CCS/C1=C\C=C1/SC(=S)N(CC(=O)O)C1=O | 12.1% (active)
5 | O=C(Oc1ccc2c(c1)O/C(=C\c1ccncc1)C2=O)c1ccccc1 | 104% (active)
6 | CCNc1ccc2noc3c2c1C(=O)c1ccccc1-3 | 15.8% (active)
7 | C#CCOCCOCCOCCNc1nc(N2CCN(C(=O)CCCCCCCCCCNC(=O)[C@@H](CCSC)n3cc(CCO)nn3)CC2)nc(N2CCN(C(=O)CCCCCCCCCCNC(=O)[C@H](CCSC)n3cc(CCO)nn3)CC2)n1 | 3.03% (inactive)
8 | Fc1ccc(CN2CCCN(C(=S)Nc3ccc(F)cc3)CC2)cc1 | 54% (active)
9 | Cc1nn(C)c(C(=O)N2CCc3ccccc32)c1Br | 66.9% (active)
10 | CCOc1cc(N(CC)CC)ccc1/C=C(/C#N)c1nc2ccccc2[nH]1 | 5.8% (inactive)
11 | O=C(NC(=S)NCC1CCCO1)C(c1ccccc1)c1ccccc1 (configuration not stated) | 12.2% (active)
12 | COc1ccc(NC(=O)CCN2CC(C)OC(C)C2)c(OC)c1 (configuration not stated) | 4.53% (inactive)
13 | CCOc1ccc(CNC(=O)c2ccc(Sc3ccc(Cl)cc3)c(NC(C)=O)c2)cc1 | 16.5% (active)
14 | COc1ccc2[nH]c(C)c(CCN(Cc3cccs3)C(=S)Nc3ccc(F)cc3)c2c1 | 12.4% (active)
15 | Cc1cc(=O)oc2cc(OCC(=O)OCC(=O)NC(C)C)ccc12 | 14.7% (active)
16 | CN1CCN(C(=O)c2cc3ccccc3[nH]2)CC1 | 6.99% (inactive)
17 | CC(=O)c1ccc(C(=O)Nc2sc3c(c2C(N)=O)CCN(Cc2ccccc2)C3)cc1 | 2.38% (inactive)
18 | Brc1ccc(-c2cnnc(N3CCCC3)n2)cc1 | 184% (active)
19 | CSc1ccc(Cl)c(C(=O)NNC(=O)c2csc(N3CCOCC3)n2)c1 | 9.67% (inactive)
20 | CN1CCS/C1=C/C=C1/SC(=S)N(Cc2ccccc2)C1=O | 2.39% (inactive)
21 | CCOc1cc(/C=C2\NC(=O)NC2=O)cc([N+](=O)[O-])c1O | 8.6% (inactive)

Row | SMILES | activation
22 | COC(=O)C/C(O)=C(/N=Nc1cccc(C(F)(F)F)c1)C(=O)OC | 9.06% (inactive)
23 | Cn1c(/C(C#N)=C(\O)CN2CCN(Cc3ccccc3)CC2)nc2ccccc21 | 7.65% (inactive)
24 | O=c1c(/C=N/Nc2ccccc2)c(Sc2nnnn2-c2ccccc2)nc2ccccn12 | 2.36% (inactive)
25 | COCCN(CCOC)Cc1c(O)ccc2c1O/C(=C\c1ccc(C)o1)C2=O | 3.93% (inactive)
26 | COc1ccc(C(=O)NCC(=O)N2CCN(C(=O)c3ccco3)CC2)cc1OC | 47.6% (active)
27 | Cn1c2c(c(=O)n(C)c1=O)C(C(F)(F)F)(C(F)(F)F)N=C(CCC1CCCCC1)N2 | 9.24% (inactive)
28 | CCCCC1OC2(C)OC(=N)C1(C#N)C(C#N)(C#N)C2c1ccccc1 (configuration not stated) | 8.3% (inactive)
29 | CCOC(=O)c1sc(=NC(=O)c2cc(OC)c(OC)c(OC)c2)n(C)c1C | 266% (active)
30 | OCCc1c[nH]c2ccccc12 | 6.66% (inactive)
31 | O=C(CSc1nc2ccccc2s1)NNC(=S)Nc1ccccc1 | 482% (active)
32 | Nc1ccc2c3c(cccc13)-c1ccccc1-2 | 10% (inactive)
33 | COc1cc(/C=C/C(=O)c2ccc3c(c2)OCO3)cc(Cl)c1O | 15.6% (active)
34 | CC1CCN(c2ccc3c(c2)S(=O)(=O)c2cccc(C(=O)NC4CCCCC4)c2C3=O)CC1 | 1.22% (inactive)
35 | Cc1ccc2oc3c(SCc4nc5ccccc5[nH]4)nc(C)nc3c2c1 | 21.2% (active)
36 | COc1ccc(-c2c3c(=O)n(C)c(=O)n(C)c3cn2-c2cccc(OC)c2)cc1 | 1.1% (inactive)
37 | CCOC(=O)/C(=C/C=C1\Sc2cc(OCC)c(OCC)cc2N1CC)C(C)=O | 40% (active)
38 | O=C1c2ccccc2C(=O)N1c1ccc(Cc2ccncc2)cc1 | 18.1% (active)
39 | O=C1S/C(=C/c2ccc(N3CCOCC3)o2)C(=O)N1Cc1ccc(F)cc1 | 54.8% (active)
40 | COc1cc(C(=O)Nc2ccc(Cl)c(C(F)(F)F)c2)cc(OC)c1OC | 9.75% (inactive)
41 | CN(C)c1ccc(/C=N/N(CCO)C2=NS(=O)(=O)c3ccccc32)cc1 | 13.5% (active)
42 | CSCC(O)Cn1[nH]c(=O)c2cc(Cl)c(Cl)cc2c1=O (configuration not stated) | 8.73% (inactive)

Row | SMILES | activation
43 | C[C@H](CO)NC(=O)[C@@H]1C[C@H]1[C@@H](NP(=O)(c1ccccc1)c1ccccc1)c1ccccc1 | 1.68% (inactive)
44 | CCCNC(=S)N1CCC(NC(=O)C23CC4CC(CC(C4)C2)C3)CC1 | 8.77% (inactive)
45 | Cc1ccc(N2CN(Cc3cccnc3)CNC2=S)cc1 | 13.6% (active)
46 | CCC(=O)Nc1ccc2oc(-c3cccnc3)nc2c1 | 210% (active)
47 | Cn1c(CN2CCCC2)nc2cc(NC(=O)COc3ccc([N+](=O)[O-])cc3)ccc21 | 8.98% (inactive)
48 | CCN1CC=C2C(C#N)=C(N)C(C#N)(C#N)C(c3cc(Cl)ccc3Cl)C2C1 (configuration not stated) | 253% (active)
49 | O=C(CSc1nncc2ccccc12)Nc1ccc(F)cc1 | 170% (active)
50 | O=C(O)[C@@H]1[C@H]2C[C@H]3c4[nH]c5ccccc5c4CCN3C[C@@H]2CC[C@@H]1O | 1.98% (inactive)
51 | O=C(C1=NN(c2ccccc2)C2C(=O)N(c3ccccc3)C(=O)C12)c1ccccc1 (configuration not stated) | 3.95% (inactive)
52 | Cc1ccc(C)c(C(=O)CSc2n[nH]c(C(C)C)n2)c1 | 128% (active)
53 | CCc1ccc(/C=C2/C(=O)N(C)C(=S)N2CC(=O)OC)s1 | 11.7% (active)
54 | Cc1cn2c(N)c(C=C3C=C(Cl)C(=O)C(Cl)=C3)c(=O)nc2s1 | 17.6% (active)
55 | N#Cc1ccc(S(=O)(=O)NC2CCCCNC2=O)cc1 (configuration not stated) | 93.6% (active)
56 | COC(=O)c1ccc(Oc2c(F)c(F)nc(N3CCOCC3)c2F)cc1 | 5.29% (inactive)
57 | CCOC(=O)c1cnc2c(C)c(Cl)ccc2c1N1CCOCC1 | 80.7% (active)
58 | CCN(CC)S(=O)(=O)c1ccc2[nH]c(=O)[nH]c2c1 | 15.6% (active)
59 | CCN(CC)C(=S)SCC(=O)c1c(C)[nH]c2ccccc12 | 27% (active)
60 | COC(=O)CN1C(=S)N(c2ccc(OC)cc2)C(=O)/C1=C/c1ccc(N2CCOCC2)cc1 | 11.4% (inactive)
61 | Cc1ccc(C)c(N2CCN(C(=O)c3cc4ccccn4n3)CC2)c1 | 21.1% (active)
62 | Fc1ccc(OCc2nnc(SCCN3CCOCC3)o2)cc1 | 4.25% (inactive)
